Laboratory results taken from publication PMC8711093 (Nature, 2021).
Changes are numbered by the printed parent chain. Entries after “also recorded” stand apart in the source; their conditions may differ.

How the values were obtained:
dorsal horn neurons = test: Spinal cord slice electrophysiology; format: cell-based, rat; details: for increase in eEPSC amplitude from baseline: reversal of the ADO tone; for sEPSC frequency and amplitude: nerve-injured rats, superfusion, reversed by DPCPX, n=8
Method in brief: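 Parasagittal lumbar cord slices (340 μm) from PNL and sham Sprague-Dawley rats, 9-15 weeks, cut in ice-cold sucrose ACSF and superfused at 2 ml/min, 34°C. Whole-cell voltage clamp at −70 mV in lamina I-II neurons; Cs-based internal with QX-314. eEPSCs evoked by dorsal root stimulation (C and A fibre) with gabazine 10 μM and strychnine 0.5 μM. Test compound superfused after stable baseline, then 1 μM DPCPX.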

nerve-injured rats [1] = test: Conditioned place preference; format: in vivo, rat; details: intrathecal; for time spent in the drug paired chamber: nerve-injured rats, n=8
Method in brief: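 Male and female Sprague-Dawley rats, 10-16 weeks, with partial sciatic nerve ligation and lumbar intrathecal catheters. Three-chamber box; pre-conditioning began 10 days post-surgery, excluding rats spending >80% of time in one chamber. Vehicle (DMSO/saline 60:40 or saline) was paired with one chamber in the morning and intrathecal drug with the opposite chamber 4 h later, counterbalanced. Rats were recorded 15 min with free access 20 h later; n = 8/group; morphine positive control.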

rat atrial beat rate = test: Isolated rat atrial experiments; details: isolated rat atria, concentration-response
Stability in rat plasma = format: in vitro ADME
[2] = Stability in human plasma; format: in vitro ADME
[3] = target: T1, human A1R expressed in CHO cells (Homo sapiens, UniProt P30542); format: cell-based
T1 sequence (P30542 1-326): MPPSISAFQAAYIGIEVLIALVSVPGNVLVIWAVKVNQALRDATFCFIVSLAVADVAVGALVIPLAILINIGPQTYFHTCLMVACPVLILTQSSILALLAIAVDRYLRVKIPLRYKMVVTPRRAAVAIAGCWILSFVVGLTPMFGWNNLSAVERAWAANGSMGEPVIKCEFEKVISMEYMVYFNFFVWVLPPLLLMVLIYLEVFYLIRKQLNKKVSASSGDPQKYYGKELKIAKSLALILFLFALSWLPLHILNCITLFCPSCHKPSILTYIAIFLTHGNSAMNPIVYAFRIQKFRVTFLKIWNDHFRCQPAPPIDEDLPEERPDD
Method in brief: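 FlpIN-CHO cells stably expressing WT A1R, grown in DMEM with 20 mM HEPES, 5% FBS and hygromycin B; seeded at 20,000 cells/well overnight. At 37°C in HEPES-buffered saline with rolipram, pH 7.45: 30 min preincubation, 10 min test compound, then 3 μM forskolin ± increasing ADO for 30 min. Stopped with ice-cold ethanol; cAMP expressed as % of forskolin response.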

[4] = target: T2, A1R alone reconstituted in rHDL (Homo sapiens, UniProt P30542); test: [3H]DPCPX dissociation at A1R-rHDL particles, absence of G protein; format: binding; details: 30 μM MIPS521, SLV320 isotopic dilution
T2 sequence (P30542 1-326): T1 sequence (P30542 1-326)
Method in brief: (§1)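 Purified A1R reconstituted into MSP1D1 nanodiscs (POPC:POPG 3:2; molar ratio 1:10:800) for 1 h at 4°C, then Bio-beads overnight; empty discs removed on anti-Flag resin. Particles ± Gi2 heterotrimer (1:50 molar) were equilibrated 1 h with 2 nM [3H]DPCPX ± 30 μM test compound. Dissociation started with excess SLV320, filtered on GF/C and counted. Fitted to mono-exponential decay; n = 3-5, duplicate.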

mutant A1R [5] = target: T3, mutant A1R (Homo sapiens, UniProt P30542, L242A/L245A); format: binding; details: alanine mutation of both L242^6.43 and L245^6.46
T3 sequence (P30542 1-326 L242A/L245A): T1 sequence (P30542 1-326) with L242A, L245A

mutant A1R [6] = target: T4, mutant A1R (Homo sapiens, UniProt P30542, S246A); format: binding; details: S246^6.47A
T4 sequence (P30542 1-326 S246A): T1 sequence (P30542 1-326) with S246A

mutant A1R [7] = target: T5, mutant A1R (Homo sapiens, UniProt P30542, M283V); format: binding; details: M283^7.48V
T5 sequence (P30542 1-326 M283V): T1 sequence (P30542 1-326) with M283V

mutant A1R [8] = format: binding, human; details: bulkier side chains at position 7.44 (G279^7.44)
mutant A1R [9] = target: T6, mutant A1R (Homo sapiens, UniProt P30542, L276A); format: binding; details: L276^7.41A
T6 sequence (P30542 1-326 L276A): T1 sequence (P30542 1-326) with L276A

mutant A1R [10] = target: T7, mutant A1R (Homo sapiens, UniProt P30542, F275V); format: binding; details: F275^7.40V
T7 sequence (P30542 1-326 F275V): T1 sequence (P30542 1-326) with F275V

nerve-injured rats [11] = format: in vivo, rat; details: intrathecal
Method in brief: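 Sciatic nerve partially ligated (one third to one half) under isoflurane; allodynia confirmed at day 14. Intrathecal catheters placed at day 12 in male and female Sprague-Dawley rats, 9-14 weeks. After baseline, blinded 10 μL dose (DMSO/saline 60:40) plus 25 μL saline flush. Von Frey filaments 0.52-14.8 g, up-down method, over a time course, including 1 h post-dose. n = 8-10; catheter placement checked with lignocaine.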

[12] = target: A1R-rHDL particles with Gi2 heterotrimeric protein (Homo sapiens, UniProt P30542); test: [3H]DPCPX dissociation at A1R-rHDL particles with saturating Gi2; format: binding; details: 30 μM MIPS521; saturating concentration of Gi2; SLV320 isotopic dilution
Method in brief: as §1

rats = test: Rotarod; format: in vivo, rat
[13] = operational model, ADO, 3 μM forskolin
[14] = intrathecal, compared to vehicle controls, n=3-4

A1R-rHDL particles with Gi2 heterotrimeric protein, sequence (P62873 whole entry, one chain of several): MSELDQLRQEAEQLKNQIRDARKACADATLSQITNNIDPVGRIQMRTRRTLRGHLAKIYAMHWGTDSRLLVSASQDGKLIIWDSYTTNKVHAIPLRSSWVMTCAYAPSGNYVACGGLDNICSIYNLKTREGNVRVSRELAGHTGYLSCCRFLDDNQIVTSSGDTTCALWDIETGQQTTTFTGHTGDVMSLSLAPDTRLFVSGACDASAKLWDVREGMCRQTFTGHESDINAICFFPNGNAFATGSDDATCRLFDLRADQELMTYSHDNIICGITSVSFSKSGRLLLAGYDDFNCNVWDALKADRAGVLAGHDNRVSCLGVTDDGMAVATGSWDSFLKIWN
A1R-rHDL particles with Gi2 heterotrimeric protein, sequence (P59768 2-68, one chain of several, further chain): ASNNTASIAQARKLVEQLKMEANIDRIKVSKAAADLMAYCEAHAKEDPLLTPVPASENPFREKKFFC
A1R-rHDL particles with Gi2 heterotrimeric protein, sequence (P04899 2-355, one chain of several, further chain): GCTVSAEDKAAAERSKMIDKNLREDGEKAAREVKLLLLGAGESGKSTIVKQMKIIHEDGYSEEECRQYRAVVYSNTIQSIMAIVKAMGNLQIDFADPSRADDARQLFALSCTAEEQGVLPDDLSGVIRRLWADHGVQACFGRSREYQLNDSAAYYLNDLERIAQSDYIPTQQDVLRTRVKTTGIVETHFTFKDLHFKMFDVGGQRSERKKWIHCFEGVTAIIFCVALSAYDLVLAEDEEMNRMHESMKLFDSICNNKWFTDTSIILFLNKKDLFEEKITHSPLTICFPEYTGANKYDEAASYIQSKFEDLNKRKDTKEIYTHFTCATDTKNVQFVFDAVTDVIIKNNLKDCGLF

In the case of `CCCn1c(=O)c2[nH]c(C3CCCC3)nc2n(CCC)c1=O` [DPCPX, reference compound], the “increase in eEPSC amplitude from baseline” value (dorsal horn neurons; nerve-injured animals) is reported as 19.7 ± 6.1% and the “increase in eEPSC amplitude from baseline” value (dorsal horn neurons; sham controls) is reported as 7.89 ± 2.7%.
With `Nc1scc(-c2cc(C(F)(F)F)cc(C(F)(F)F)c2)c1C(=O)c1ccc(Cl)cc1` [MIPS521] the “time spent in the drug paired chamber” value (nerve-injured rats [1]; 10 μg) was “increased the time nerve-injured rats spent in the drug paired chamber”, the spontaneous pain (nerve-injured rats [1]; lower dose than VCP171 (10 μg)) was “significantly reduced spontaneous pain” and the “effect on rat atrial beat rate” value (rat atrial beat rate) was “minimal effect”. For the same compound, the “sEPSC frequency and amplitude” value (dorsal horn neurons) was “reduced”, the “pEC50 for reducing eEPSCs” value (dorsal horn neurons; spinal cord from nerve-injured animals, n=4-12) was 6.9 ± 0.4 and the stability in plasma (Stability in rat plasma; 4-hour incubation period) was “stable”. For the same compound, the stability in plasma ([2]; 4-hour incubation period) was “stable”, the “affinity for the A1R allosteric site, pKB” value ([3]; operational model of allosterism and agonism, ADO, 3 μM forskolin, n=3) was 4.95 ± 0.40 and the “positive cooperativity with ADO, Log αβ” value [3, 13] was 1.81 ± 0.53. The “direct allosteric agonism / signaling efficacy, Log τB” value ([3]; operational model, recombinant CHO cells) was 0.96 ± 0.34, the “effect on dissociation of pre-equilibrated [3H]DPCPX” value [4] was “no effect” and the “change in PAM affinity (pKB) vs wild type” value (shortened to “change in PAM affinity (pKB)”) (mutant A1R [5]) was “no effect on affinity”. The “change in binding cooperativity (log α) with NECA vs wild type” value (from here on “change in binding cooperativity (log α)”) (mutant A1R [5]) was “significant decrease in PAM cooperativity”, the “change in PAM affinity (pKB)” value (mutant A1R [6]) was “significant decrease in both PAM affinity and cooperativity” and the “change in binding cooperativity (log α)” value (mutant A1R [6]) was “significant decrease in both PAM affinity and cooperativity”. The “change in PAM affinity (pKB)” value (mutant A1R [7]) was “significantly reduced the affinity”, the “change in PAM affinity (pKB)” value (mutant A1R [8]) was “significant loss of both modulator affinity and cooperativity” and the “change in binding cooperativity (log α)” value (mutant A1R [8]) was “significant loss of both modulator affinity and cooperativity”. For the same compound, the “change in PAM affinity (pKB)” value (mutant A1R [9]) was “significantly decreased MIPS521 affinity”, the “change in PAM affinity (pKB)” value (mutant A1R [10]) was “decrease in affinity” and the “mechanical hyperalgesia (paw withdrawal threshold)” value (nerve-injured rats [11]; compared with VCP171) was “reversed the mechanical hyperalgesia at lower concentrations than VCP171”. The “effect on dissociation of pre-equilibrated [3H]DPCPX” value [12] was “even more profound retardation” and the “rotarod latency to fall / motor function” value (rats; [14]) was “neither MIPS521 nor VCP171 affected motor function; also recorded: not significantly different to vehicle controls”.
In the case of `Nc1scc(-c2cccc(C(F)(F)F)c2)c1C(=O)c1ccccc1` [VCP171, (2-amino-4-(3-(trifluoromethyl)phenyl)thiophen-3-yl)(phenyl)methanone], the spontaneous pain (nerve-injured rats [1]; 30 μg (highest dose)) is reported as “reduced spontaneous pain”, the “time spent in the drug paired chamber” value (nerve-injured rats [1]; 30 μg) is reported as “increased the time nerve-injured rats spent in the drug paired chamber” and the “sEPSC frequency and amplitude” value (dorsal horn neurons) is reported as “reduced”. The “time stable in plasma” value (Stability in rat plasma) was “at least 4 h”, the “time stable in plasma” value [2] was “at least 4 h” and the Kb [3] was 3.16 µM. The “positive cooperativity with ADO, Log αβ” value [3, 13] was 0.76 ± 0.25, the “allodynia (paw withdrawal threshold)” value (nerve-injured rats [11]; 30 μg) was “small reduction of allodynia” and the paw withdrawal threshold (nerve-injured rats [11]; 1-10 μg) was “no effect”. For the same compound, the “rotarod latency to fall / motor function” value (rats; both, Sprague Dawley, rat, in vivo) was “neither MIPS521 nor VCP171 affected motor function” and the “rotarod latency to fall / motor function” value (rats; rat, in vivo) was “not significantly different to vehicle controls”.
In the case of `CN1CC[C@]23c4c5ccc(O)c4O[C@H]2[C@@H](O)C=C[C@H]3[C@H]1C5` [morphine, reference compound], the “time spent in the drug paired chamber” value (nerve-injured rats [1]; 10 μg) is reported as “increased the time nerve-injured rats spent in the drug paired chamber” and the “rotarod latency to fall / motor function” value (rats; [14]) is reported as “reduces rotarod latency to fall”.
